Assay outcomes as filed in PubChem BioAssay.
SIRT5 block = blocks human SIRT5 desuccinylation of peptide; Q9NXA8; Purified SirT5, succinyl-peptide AMC, trypsin-coupled fluorescence; inhibition, % at 15 µM; 1.1% of 330,000 active; in the data active = inhibition above about 15%
Target sequence (Q9NXA8 whole entry, looked up): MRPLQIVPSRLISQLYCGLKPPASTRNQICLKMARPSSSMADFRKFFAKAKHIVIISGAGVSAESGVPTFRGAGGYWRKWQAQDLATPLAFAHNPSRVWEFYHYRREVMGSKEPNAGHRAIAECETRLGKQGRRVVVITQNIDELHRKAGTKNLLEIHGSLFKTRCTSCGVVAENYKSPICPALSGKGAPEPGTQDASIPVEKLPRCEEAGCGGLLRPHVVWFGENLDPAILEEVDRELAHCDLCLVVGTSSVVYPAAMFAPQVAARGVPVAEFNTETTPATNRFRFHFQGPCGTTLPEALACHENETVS
S100A4 MyoIIA = blocks human S100A4 binding to myosin IIA peptide; P26447; 0.14% of 360,000 active; inhibition, % at 10.7 µM; S100A4/TAMRA-MyoIIA peptide fluorescence polarization;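 active = mean inhibition of at least 70% across replicates, with every replicate also reaching that level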
Target sequence (P26447 whole entry, looked up): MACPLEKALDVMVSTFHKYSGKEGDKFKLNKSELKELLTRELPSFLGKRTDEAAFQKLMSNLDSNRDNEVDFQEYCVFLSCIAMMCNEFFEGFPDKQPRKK
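Material: S100A4 monomer protein / Buffer or medium: 50 mM HEPES pH 7.2, 10 mM CaCl2, 100 mM KCl / Times: 5 min incubation before reading / Benchmarks: neutral control DMSO, positive control TFP / Reagent: labelled myosin peptide probe, 5 nM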
DENV2 CPE rescue = DENV2-induced cell death inhibition. CPE inhibition, % at 9.99 µM. 1.7% of 350,000 active. AID 651640. DENV2-infected cells, cytopathic effect rescue, plate reader; in the data active = CPE inhibition above about 20%, passing the limit was not always enough; tested in BHK-21 cells;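 note: 0% = median of neutral control wells and 100% = median of positive control wells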
Statin myotox sup = suppressors of simvastatin-induced myotoxicity in C2C12 myotubes; ATP luminescence, 48 h; scaled: DMSO 0, geranylgeraniol control 100; rescue of ATP level, % at 7.49 µM; 0.78% of 330,000 active;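 active = mean ATP rescue above about 67%, or every replicate alone reaching that limit, limit read from the data, passing the limit was not always enough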;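 note: myotubes were challenged with 10 µM simvastatin during compound exposure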
PGC1a acetyl inh = modulators of PGC1a acetylation; U2OS PGC1a acetylation, AlphaScreen anti-acetyl-lysine; with virally co-expressed GCN5 acetyltransferase; inhibition, % at 15.6 µM; 0.17% of 350,000 active; AID 651687;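 active = every replicate shows inhibition of at least 40%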;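 note: 0% = neutral control wells and 100% = positive control wells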
Active calls of the source: *; ? = inconclusive; . = no result shown. Most compounds without a hit are left out; they make up all but 2.9% or so of the library.

SMILES | SIRT5 block | S100A4 MyoIIA | DENV2 CPE rescue | Statin myotox sup | PGC1a acetyl inh
O=C(O)COc1ccc2nsnc2c1Cl | . | . | . | 48 | 12
C[C@@H]1CN([C@@H](C)CO)C(=O)c2cc(C#C[C@@H](C)O)cnc2O[C@@H]1CN(C)C(=O)c1ccccc1F | 0 | -3 | 0 | -2 | 16
CC(C)(C)[S@](=O)N1Cc2cc(C(=O)N3CCCCC3)nc(-c3cccc(-c4ccc(C#N)cc4)c3)c2[C@@H]1CCO | 3 | -17 | 1 | -6 | 19
CN1C(=O)c2cc(NC(=O)Cc3cccs3)ccc2OC[C@@H]2O[C@@H](CC(=O)N[C@H]3CCN(Cc4ccccc4)C3)CC[C@@H]21 | -1 | 8 | -4 | 5 | .
C[C@H]1CN([C@@H](C)CO)C(=O)c2cccc(NC(=O)Nc3ccc4c(c3)OCO4)c2O[C@@H]1CN(C)CC1CCCCC1 | -1 | 5 | 4 | 86* | -16
COc1ccccc1CC(=O)NNS(=O)(=O)c1cccc([N+](=O)[O-])c1 | . | 4 | -6 | 3 | 5
Cc1ccc(S(=O)(=O)N(C)C[C@@H]2OCCCC[C@H](C)Oc3ccc(NS(=O)(=O)c4ccc(F)cc4)cc3C(=O)N([C@H](C)CO)C[C@@H]2C)cc1 | 26* | 9 | 8 | 31 | -2
CCCNC(=O)N1[C@@H](CO)[C@H](c2ccccc2)C12CN(C(=O)CC1CC1)C2 | 38* | -42 | -2 | . | -15
C[C@@H]1CCCCO[C@H](CN(C)Cc2ccc(C(F)(F)F)cc2)[C@@H](C)CN([C@@H](C)CO)C(=O)c2cc(NS(=O)(=O)c3cccs3)ccc2O1 | 17* | -15 | ? | -26 | 6
C[C@H]1CN([C@@H](C)CO)C(=O)Cc2cc(NS(=O)(=O)c3cccs3)ccc2O[C@H]1CN(C)Cc1ccc2c(c1)OCO2 | 2 | 1 | 104* | -42 | 7
Cc1ccccc1S(=O)(=O)N(C)C[C@@H]1OCc2ccccc2-c2c(n(C)c3ccccc23)C(=O)N([C@@H](C)CO)C[C@@H]1C | 6 | -7 | ? | 6 | 6
CCCNC(=O)N1C[C@H](C)[C@@H](OC)CN(C)C(=O)c2cc(NS(=O)(=O)CC(F)(F)F)ccc2OC[C@H]1C | -7 | 9 | 9 | 1 | -4
NC(=S)NN=Cc1ccc(-c2ccc(S(=O)(=O)Nc3ncccn3)cc2)o1 | 46* | -4 | 8 | . | .
C[C@@H]1CCCCO[C@H](CN(C)S(=O)(=O)c2ccc(F)cc2)[C@H](C)CN([C@@H](C)CO)C(=O)c2cc(NC(=O)c3ccncc3)ccc2O1 | 7 | -9 | 2 | . | -5
COc1ccc(C#Cc2ccc([C@@H]3[C@@H](CO)N4CCCCN(S(=O)(=O)c5cn(C)cn5)C[C@H]34)cc2)cc1 | 2 | 11 | 43* | -3 | 7
Cc1cccc(S(=O)(=O)N2CC[C@@H]3[C@H](CO)N(C)c4ccc(-c5ccccc5F)cc4[C@@H]32)c1 | 5 | 7 | -8 | -16 | -35
CC1CCc2sc(C(=O)Nc3nnc(SCc4ccc(F)cc4)s3)cc2C1 (stereo unspecified) | . | . | . | . | 94*
Cc1noc(C)c1NC(=O)N(C)C[C@H]1Oc2ncc(/C=C/c3ccccc3)cc2C(=O)N([C@H](C)CO)C[C@H]1C | -12 | 3 | -8 | -9 | -6
CC(C)NC(=O)N[C@@H]1CC[C@H](CC(=O)N2CCCCC2)O[C@@H]1CO | -2 | 7 | 9 | -4 | -3
C[C@H](CO)N1C[C@H](C)[C@@H](CN(C)S(=O)(=O)c2ccccc2)Oc2ccc(NS(=O)(=O)c3cccs3)cc2CC1=O | 1 | 0 | -1 | 16 | 5
O=C(Nc1ccc(Cl)cc1)N[C@H]1CC[C@@H](CCn2cc(Cc3ccccc3)nn2)O[C@H]1CO | 5 | -2 | 46* | -1 | 0
O=C(C[C@@H]1CC[C@H](NC(=O)C2CCC2)[C@H](CO)O1)NCc1ccccc1Cl | 1 | 1 | -4 | -5 | -8
COc1cccc(-c2ccc3c(c2)O[C@@H](CN(C)C(=O)c2ccccc2F)[C@H](C)CN([C@H](C)CO)S3(=O)=O)c1 | 7 | -15 | 0 | -81 | -29
C[C@@H]1CCCCO[C@H](CN(C)S(=O)(=O)c2ccccc2)[C@@H](C)CN([C@@H](C)CO)C(=O)c2cc(NC(=O)C3CCCCC3)ccc2O1 | 16* | 0 | -2 | . | 1
O=C(C[C@@H]1C=C[C@H](NC(=O)Cc2ccccn2)[C@@H](CO)O1)NCCCN1CCOCC1 | 2 | 53 | -4 | -3 | -13
SMILES | SIRT5 block | S100A4 MyoIIA | DENV2 CPE rescue | Statin myotox sup | PGC1a acetyl inh
COc1ccccc1NCC(=O)N/N=C(\C)c1ccc(Br)s1 | -3 | -5 | 23* | -1 | -8
C[C@H](CO)N1C[C@H](C)[C@@H](CN(C)C(=O)Nc2ccc(F)cc2)Oc2ccc(NC(=O)Cn3cnnn3)cc2CC1=O | . | . | . | 5 | -14
C[C@H](NC(=O)C[C@H]1CC[C@H](NC(=O)Cc2ccccn2)[C@H](CO)O1)c1ccccc1 | 2 | 2 | -7 | -3 | 7
CC1=C(C(=O)NCc2ccccc2)C(c2cccs2)NC(=S)N1 (stereo unspecified) | -1 | -5 | 0 | 98* | 1
C[C@@H]1CN([C@H](C)CO)C(=O)Cc2cc(NS(=O)(=O)c3ccc(F)cc3)ccc2O[C@H]1CN(C)Cc1ccc(C(F)(F)F)cc1 | 23* | -3 | -12 | ? | -11
C[C@@H]1CCCCO[C@@H](CN(C)C(=O)Nc2cccc3ccccc23)[C@H](C)CN([C@@H](C)CO)C(=O)c2cc(NC(=O)c3ccccc3)ccc2O1 | 17* | 2 | -10 | . | 4
Cc1ccc(S(=O)(=O)N(C)C[C@H]2Oc3ccc(NS(=O)(=O)c4ccc(F)cc4)cc3C(=O)N([C@H](C)CO)C[C@@H]2C)cc1 | . | . | 82* | -38 | 6
CCO[C@H]1OC(C(=O)O)=C[C@@H](c2coc3ccccc3c2=O)[C@@H]1CCCO | -1 | 2 | -12 | 22 | -5
CN1/C(=C/C=N/n2cnnc2)C(C)(C)c2ccccc21 | . | . | . | -8 | .
Cc1ccsc1C(=O)OCC(=O)NC1CCS(=O)(=O)C1 (stereo unspecified) | -4 | 2 | 2 | . | .
C[C@@H]1CN([C@H](C)CO)C(=O)c2cc(NS(=O)(=O)c3ccccc3)ccc2O[C@@H]1CN(C)CC1CC1 | 1 | 0 | ? | -10 | .
CCn1c(Cl)c(C=O)s/c1=N\S(=O)(=O)c1ccccc1 | -1 | -27 | -17 | -447 | 78*
COc1ccc(NC(=O)N(C)C[C@@H]2Oc3c(NC(=O)Nc4ccc(F)cc4)cccc3C(=O)N([C@@H](C)CO)C[C@H]2C)cc1 | 6 | 0 | 34* | 24 | 0
C[C@H](O)C#Cc1cnc2c(c1)C(=O)N([C@H](C)CO)C[C@H](C)[C@@H](CN(C)CC1CCCC1)O2 | 21* | 8 | 7 | -3 | 9
Cc1cc(S(=O)(=O)Nc2ccccc2C(=O)O)ccc1Cl | 5 | 1 | 5 | 73* | -4
CCC(=O)N1CCc2cc(S(=O)(=O)NCCCN3CCN(Cc4ccccc4)CC3)ccc21 | . | . | . | 156* | -2
C[C@H](CO)N1C[C@H](C)[C@H](CN(C)Cc2ccccc2C(F)(F)F)OCc2ccccc2-c2c(n(C)c3ccccc23)C1=O | 0 | -18 | 26* | . | -13
CC(=O)N1[C@H](CO)[C@@H](c2ccc(C3=CCCCC3)cc2)[C@@H]1CNC(=O)CN(C)C | -1 | 3 | 22* | -17 | -12
CCCC(=O)N1CCC2(CC1)CN(C(=O)C1CC1)[C@H](CO)c1[nH]c3cc(OC)ccc3c12 | 2 | -2 | 34* | . | 4
Cc1ccc(S(=O)(=O)Nc2ccc3c(c2)C(=O)N([C@@H](C)CO)C[C@@H](C)[C@@H](CN(C)S(=O)(=O)c2ccc(F)cc2)OCCCC[C@@H](C)O3)cc1 | 14 | -23 | -4 | . | 0
